According to the RNAGym collection of RNA variant scans (doi:10.1126/science.aae0568):
This sample holds only a part of the variants without activity.

B1: tRNA (parent)
chain: GUUCCGUUGGCGUAAUGGUAACGCGUCUCCCUCCUAAGGAGAAGACUGCGGGUUCGAGUCCCGUACGGAACG

Variants of: B1
Test: yeast fitness relative to wild type (ratio to wild type); higher = fitter; tRNA-Arg(CCU), competitive growth, 37 C, YPD
How it was run: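 Genotype frequency changes were the basis for Darwinian fitness relative to wild type. The frequencies came from 100-nucleotide paired-end sequencing of gene amplicons from the start population and each end population of pooled yeast strains with tRNA-Arg(CCU) gene variants at the native locus. Competition ran in YPD at 37°C for 24 hours in six replicates, genotypes needed ≥ 100 starting reads, and estimates < 0.5 were set to 0.5.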

| Variant | yeast fitness |
| --- | --- |
| A15G G41C A45G | ≤ 0.5 |
| A15U G17A | 0.707 |
| A15U A36C G48C U59A C66U | ≤ 0.5 |
| A15U A20C U32G | ≤ 0.5 |
| A15U C31U U35A A36C U53A | 0.625 |
| A15U C49G | 0.671 |
| A15G G44C | 0.785 |
| A15G G58A | 0.909 |
| A15G G58C | 0.949 |
| A15U C24A G25A U47C G52C C62U C66A A70C | ≤ 0.5 |
| A15U C30G C34U C66U A70C | 0.511 |
| A15U C24G C34U U53C C55G C62A | ≤ 0.5 |
| A15U A43C G48A G68C | ≤ 0.5 |
| A15U C24G A65U | ≤ 0.5 |
| A15G G41C G51C | ≤ 0.5 |
| A15G G67A A69U | 0.637 |
| A15G U32G A43C | ≤ 0.5 |
| A15G U19A | 1.13 |
| A15U C31U G52A | 0.576 |
| A15U A45U A69C | 0.647 |
| A15U C27A C62U A65C A69C | ≤ 0.5 |
| A15G G50A A57G | 0.584 |
| A15U A36G | 0.665 |
| A15G G41A C49A C66A | 0.53 |

| Variant | yeast fitness |
| --- | --- |
| A15U C31G C34U A40C | 0.531 |
| A15U G18A C27U U35C G41A C49U U53A | 0.603 |
| A15U A65U A70C | ≤ 0.5 |
| A15U C22U G44C A65G | ≤ 0.5 |
| A15U C33G | 0.551 |
| A15U C49U G56A C61G | ≤ 0.5 |
| A15G U26G C30U A37C G39C C61G A69G | ≤ 0.5 |
| A15U C33U U64G A70C | ≤ 0.5 |
| A15G G25C G48C | 0.576 |
| A15G G39A C62G | 0.568 |
| A15U C22G C31G U32G | 0.626 |
| A15U A57C A65U A69C | ≤ 0.5 |
| A15G G51A | 0.668 |
| A15U A21G G25C C33A A37U | 0.554 |
| A15G G48A A65U | 0.759 |
| A15G U28C C30U A69U | 0.633 |
| A15U C24G A42C A43C | ≤ 0.5 |
| A15U G18A A57U | ≤ 0.5 |
| A15G G48C A69U | 0.636 |
| A15G U53C C61G | ≤ 0.5 |
| A15G G50A G56A | 0.552 |
| A15G U28A C34G C46A | 0.501 |
| A15G U26A C60U A70C | 0.52 |
| A15U C22G G48C G63C A70C | ≤ 0.5 |

| Variant | yeast fitness |
| --- | --- |
| A15U G17C A45U C49G | ≤ 0.5 |
| A15U C30U A57G | ≤ 0.5 |
| A15G U26G C30U | ≤ 0.5 |
| A15G G52C A70U | ≤ 0.5 |
| A15G U32A G38A | 0.525 |
| A15G U32A G52C G68A | ≤ 0.5 |
| A15U A69U | 0.696 |
| A15G G38C | 0.669 |
| A15G G38A | 0.866 |
| A15U A20G U28A C33G | ≤ 0.5 |
| A15U A70G | 0.663 |
| A15U A70C | 0.867 |
| A15U A70U | 0.836 |
| A15U A20C G23A C30U | ≤ 0.5 |
| A15U G17C A37U | ≤ 0.5 |
| A15U A40G A65U | 0.516 |
| A15G U28C A37C | ≤ 0.5 |
| A15U A21G | 0.785 |
| A15U C27A C49G U64A | 0.639 |
| A15G G39C A40C | 0.622 |
| A15U A36U A40U G68C | 0.643 |
| A15U C27U C49U | 0.655 |
| A15G G38C C66U | ≤ 0.5 |
| A15U C31A C62U | 0.573 |

| Variant | yeast fitness |
| --- | --- |
| A15U A36G A37U A65U | ≤ 0.5 |
| A15G U19C A37U | 0.622 |
| A15G G25C G48A G56A | 0.79 |
| A15G G23A G25A G38A A70U | ≤ 0.5 |
| A15U G18A A40C A43C C46G A69C | ≤ 0.5 |
| A15U A21G C24U C33U A40C A43C C49U C55U C61U | ≤ 0.5 |
| A15U A42U C46U C55G | ≤ 0.5 |
| A15G G25A C30A G52A | 0.563 |
| A15G G52A | 0.772 |
| A15G G52C | 0.568 |
| A15G G52U | 0.73 |
| A15G U32C | 0.983 |
| A15U A36G C55G G56A | 0.535 |
| A15U C31G C33U A37C A65U G67A | ≤ 0.5 |
| A15G U16A G38C C62G G68A | ≤ 0.5 |
| A15U C24G G44C G58C G68U | ≤ 0.5 |
| A15G G38C U64A G68A A69C | ≤ 0.5 |
| A15G G51A A65U | ≤ 0.5 |
| A15U A40U C49U | 0.599 |
| A15U C27A U35C U54C U64C | ≤ 0.5 |
| A15U C22G C31U A65U A69U | ≤ 0.5 |
| A15G G41C C49G C55U C61A | 0.638 |
| A15G U35A A57G G58U C62G | ≤ 0.5 |
| A15U C22G A70C | ≤ 0.5 |

| Variant | yeast fitness |
| --- | --- |
| A15U C31U C46G G63A A65G A70U | ≤ 0.5 |
| A15G U19C C46G C55U | ≤ 0.5 |
| A15U C24G U32C A42C A43C | ≤ 0.5 |
| A15G G39A C49U | 0.679 |
| A15U A36G G51C C55G | ≤ 0.5 |
| A15U A20G G63C | 0.555 |
| A15G G25C C31U A70U | ≤ 0.5 |
| A15U C31A A70G | ≤ 0.5 |
| A15U A20C G48A A69C | ≤ 0.5 |
| A15U C60G A65U | ≤ 0.5 |
| A15U A21C C49A | ≤ 0.5 |
| A15G G41A U53G | ≤ 0.5 |
| A15U C22U A57U | ≤ 0.5 |
| A15G U26G | 0.703 |
| A15G U26C | 0.802 |
| A15U A40U G52A A65C | ≤ 0.5 |
| A15U G18A C27G G56C G68C | ≤ 0.5 |
| A15G U64C | 0.976 |
| A15U C27A A65C A69C | 0.577 |
| A15U C55G U64C A65C | ≤ 0.5 |
| A15G U19A U28A G63A | ≤ 0.5 |
| A15U A42C | 0.787 |
| A15U C24A C29G | ≤ 0.5 |
| A15U C22U G44C | ≤ 0.5 |

| Variant | yeast fitness |
| --- | --- |
| A15U C29G C34U C66U | ≤ 0.5 |
| A15U C30A C31U A45C C55G | ≤ 0.5 |
| A15U C27U G48C A69G A70U | ≤ 0.5 |
| A15G G23C A45G G52A G63A | ≤ 0.5 |
| A15U C66G | 0.671 |
| A15U A20G C27U C30A | ≤ 0.5 |
| A15U C27A A43C | 0.592 |
| A15U C22G C31U U64A G68C A70U | ≤ 0.5 |
| A15U A20G G41C C60U G67A | ≤ 0.5 |
| A15U A43U C55G | ≤ 0.5 |
| A15U C22G A69U | 0.608 |
| A15G G38A A40G A69U | ≤ 0.5 |
| A15G G41A A69U | 0.615 |
| A15U C30G A36C C60A C61U | ≤ 0.5 |
| A15U C24G U53A U64A | ≤ 0.5 |
| A15U A37U C49G A65G | ≤ 0.5 |
| A15G G23U C24G A45G | 0.554 |
| A15G G44C U59A | ≤ 0.5 |
| A15G U26G A65C | 0.632 |
| A15G G38C C60G | ≤ 0.5 |
| A15U A20C G67U | 0.605 |
| A15U C29U C66A | 0.57 |
| A15U C34A G39C A40C G56C C61G C62G G68C | 0.533 |
| A15U C34A A40U G52A G68A | ≤ 0.5 |

| Variant | yeast fitness |
| --- | --- |
| A15U A20C G50C | ≤ 0.5 |
| A15G G39A | 0.959 |
| A15U C30G G38A U54C | 0.553 |
| A15G U47G A69C | ≤ 0.5 |
| A15U A42C U47A G63C A69C | ≤ 0.5 |
| A15U C24G C62U A69U | ≤ 0.5 |
| A15G U26A G41A U64A A70C | ≤ 0.5 |
| A15U G18A A37G G50A | ≤ 0.5 |
| A15G U32A G38A G52A C66U | ≤ 0.5 |
| A15U C24G A45G G52A U54A | ≤ 0.5 |
| A15U C34G C55U A69C | ≤ 0.5 |
| A15U C34G A37G A40C C62U A65U | ≤ 0.5 |
| A15G G48C C61A | ≤ 0.5 |
| A15U C29A C34G | ≤ 0.5 |
| A15U C24G G63A | ≤ 0.5 |
| A15U C33U G56A | ≤ 0.5 |
| A15G U28G A42U G48A | ≤ 0.5 |
| A15U C33G C62G | 0.602 |
| A15G U26C U32A C34U G38C G51A A57C C66U | ≤ 0.5 |
| A15U C33G G52A A65G | ≤ 0.5 |
| A15U C27A G56C G63A | ≤ 0.5 |
| A15U A40U G52A | ≤ 0.5 |
| A15G G25C G67A A70G | ≤ 0.5 |
